From PubChem BioAssay
These entries were drawn from the full list.
Apaf1 activ = human Apaf-1 activation | O14727 | Apaf-1 apoptosome caspase-3 activation, DEVD-Rh110 fluorescence; active compounds read low | activity change, negative = activation, % at 20 µM | hit rate 0.31% among 330,000;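 active = activity change at or below -40% at 20 µM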
Target sequence (O14727 whole entry, looked up): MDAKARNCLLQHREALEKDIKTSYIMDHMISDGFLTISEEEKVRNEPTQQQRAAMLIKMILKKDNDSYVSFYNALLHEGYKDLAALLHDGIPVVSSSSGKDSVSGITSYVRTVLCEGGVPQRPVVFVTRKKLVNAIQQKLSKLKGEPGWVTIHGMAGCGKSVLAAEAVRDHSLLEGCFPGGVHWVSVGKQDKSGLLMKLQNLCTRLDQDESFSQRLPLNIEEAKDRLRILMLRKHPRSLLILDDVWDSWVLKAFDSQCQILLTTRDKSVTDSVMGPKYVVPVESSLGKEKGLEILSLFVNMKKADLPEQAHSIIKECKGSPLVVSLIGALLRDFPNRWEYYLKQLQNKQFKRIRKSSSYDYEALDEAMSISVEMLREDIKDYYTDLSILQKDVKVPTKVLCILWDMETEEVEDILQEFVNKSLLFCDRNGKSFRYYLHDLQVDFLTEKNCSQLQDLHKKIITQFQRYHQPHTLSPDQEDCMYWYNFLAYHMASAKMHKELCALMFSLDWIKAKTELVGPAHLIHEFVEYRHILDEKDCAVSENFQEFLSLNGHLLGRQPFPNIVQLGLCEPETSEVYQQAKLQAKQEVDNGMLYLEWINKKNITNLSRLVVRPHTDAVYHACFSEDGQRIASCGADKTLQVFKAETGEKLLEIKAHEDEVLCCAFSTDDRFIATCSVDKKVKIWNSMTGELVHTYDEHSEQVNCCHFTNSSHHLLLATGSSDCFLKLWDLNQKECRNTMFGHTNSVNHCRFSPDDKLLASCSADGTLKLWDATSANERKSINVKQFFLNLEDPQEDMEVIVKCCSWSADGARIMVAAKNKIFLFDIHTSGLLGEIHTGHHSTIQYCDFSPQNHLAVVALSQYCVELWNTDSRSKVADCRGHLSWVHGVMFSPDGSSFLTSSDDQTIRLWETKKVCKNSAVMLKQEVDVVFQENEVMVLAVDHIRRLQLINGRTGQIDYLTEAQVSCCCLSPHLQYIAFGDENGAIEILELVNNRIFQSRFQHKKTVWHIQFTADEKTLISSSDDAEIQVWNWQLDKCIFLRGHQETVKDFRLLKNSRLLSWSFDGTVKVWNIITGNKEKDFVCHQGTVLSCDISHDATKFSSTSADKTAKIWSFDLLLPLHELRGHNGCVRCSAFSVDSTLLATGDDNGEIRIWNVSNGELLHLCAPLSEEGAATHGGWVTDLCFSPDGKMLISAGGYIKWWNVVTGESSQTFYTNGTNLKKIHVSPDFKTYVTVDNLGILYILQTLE
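Material: biochemical Apaf-1 apoptosome reconstitution; Medium: 20 mM HEPES buffer, pH 7.5, containing CHAPS and BSA; Reagent: dATP, cytochrome c, and (Z-DEVD)2-Rh110 caspase-3 substrate; Times: 30 min preincubation, 50 min reaction, room temperature; Signal: Rh110 fluorescence, excitation 480 nm, emission 540 nm; Measure: Caspase-3 activity via Apaf-1.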
Rh110 act interf = interferes with Rh110 fluorescence, flagging false Apaf-1 activators; Rh110 fluorescence interference, quenched caspase reaction, Ex480/Em540; shares compounds with Apaf1 activ; 980 tested, under 10 active; fluorescence interference (activity change), % at 20 µM, hits read low; AID 504616;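 active = mean activity change at or below -40% when tested at 20 µM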
Apaf-1 act conf2 = Apaf-1 (human) activation, single-dose confirmed; shares compounds with Apaf1 activ; reconstituted apoptosome caspase-3 activity, DEVD-Rh110 fluorescence; active compounds read low; activity change, negative = activation, % at 20 µM; hit rate 5% among 980;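 active = mean activity change at or below -40%, meaning activation of 40% or more, at 20 µM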
The depositor's hits bear a star.

Screening CC(C)N=c1cc2n(-c3ccc(Cl)cc3)c3ccccc3nc-2cc1Nc1ccc(Cl)cc1 returned Apaf1 activ 68.2.
For CC[C@H](C)[C@@H]1NC(=O)[C@H]([C@@H](C)CC)NC(=O)[C@@H](CC(C)C)NC(=O)[C@H](Cc2ccccc2)NC(=O)[C@H](Cc2ccccc2)NC(=O)[C@@H]2CCCN2C(=O)[C@@H]2CCCN2C(=O)[C@H](C(C)C)NC(=O)[C@H](CC(C)C)NC1=O the results were Apaf1 activ 53.7.
Screening COC(=O)C1=C(C)N(Cc2ccccc2)C(=NCc2ccccc2)N[C@H]1c1cccc(C(F)(F)F)c1 returned Apaf1 activ 64.7.
For O=C(O)c1cccc(CN2C(=O)CSC2=O)c1 the results were Apaf1 activ -52.2*, Rh110 act interf 0.3 and Apaf-1 act conf2 8.0.
`C/C(=N\NC(=O)Cc1cc(=O)[nH][nH]1)c1cccc([N+](=O)[O-])c1` gave Apaf1 activ 51.4.
N#Cc1ccsc1NC(=O)c1ccc(Cl)c([N+](=O)[O-])c1 was read as Apaf1 activ 47.9.
`Cc1cc(C)n2nc(SC(C)C(=O)N(C)c3ccccc3)nc2n1` (stereo not given) gave Apaf1 activ -54.0*, Rh110 act interf 0.5 and Apaf-1 act conf2 10.4.
`CC(NC(=O)C1CCN(C(=O)c2cccs2)CC1)c1ccc(S(N)(=O)=O)cc1` (stereo not given) gave Apaf1 activ 62.1.
For CCC(CO)Oc1cc(NCc2cccc(C(F)(F)F)c2)c2ncn(C(C)C)c2c1 (stereo not given) the results were Apaf1 activ 40.9.
Screening CN(C)c1cc(N/N=C\c2ccccc2)nc(N(C)C)n1 returned Apaf1 activ 94.8.
`[O-][n+]1c2ccccc2cc2ccccc21` gave Apaf1 activ -386.1*, Rh110 act interf -8.7 and Apaf-1 act conf2 8.8.
Screening C#CCOCCOCCOCCNc1nc(N2CCN(C(=O)CCCCCCCCCCNC(=O)[C@H](CCCCN)n3cc(CCO)nn3)CC2)nc(N2CCN(C(=O)CCCCCCCCCCNC(=O)[C@H](CCCN=C(N)N)n3cc(C[C@@H](C)CC)nn3)CC2)n1 returned Apaf1 activ 77.7.
CN(Cc1nccs1)C(=O)CC1C(=O)NCCN1Cc1ccc(-c2ccccc2)cc1 (stereo not given) was read as Apaf1 activ -329.7*, Rh110 act interf 6.0 and Apaf-1 act conf2 15.3.
`COc1cc(/C=C2/C(=O)N(c3cccc(Br)c3)N=C2C)cc(OC)c1O` gave Apaf1 activ 82.2.
For CC(=O)c1cc(F)c(N2CCN(CCC#N)CC2)cc1C the results were Apaf1 activ -455.8*, Rh110 act interf 8.6 and Apaf-1 act conf2 12.8.
For O=C(/C=C/c1ccco1)c1ccc(NC(=O)C23CC4CC(CC(C4)C2)C3)cc1 the results were Apaf1 activ 45.4.
For Cc1ccc(Sc2ncccc2C(=O)NCc2cc([N+](=O)[O-])ccc2O)c(C)c1 the results were Apaf1 activ -47.8*, Rh110 act interf -6.4 and Apaf-1 act conf2 11.6.
For Cc1[nH]c(=O)[nH]c(=O)c1S(=O)(=O)N1CCN(c2ccccc2F)CC1 the results were Apaf1 activ -517.3*, Rh110 act interf -0.4 and Apaf-1 act conf2 -2.7.
For CC1CC(=O)c2c(cc3c(-c4c(O)cc(O)c5c(O)c6c(cc45)OC(C)CC6=O)c(O)cc(O)c3c2O)O1 (stereo not given) the results were Apaf1 activ 62.5.
`COCCNC(=O)CN1C(=O)NC2(CCOc3ccccc32)C1=O` (stereo not given) gave Apaf1 activ 45.7.
CC1=NN(c2ccccc2)C(=O)/C1=C\c1cn(CCC#N)nc1-c1ccc(Cl)cc1 was read as Apaf1 activ 79.8.
Screening O=C1c2ccccc2C(=O)c2[nH]c(=O)[nH]c21 returned Apaf1 activ 80.0.
O=C(Cc1ccccc1)NC1(O)C(=O)c2ccccc2C1=O was read as Apaf1 activ 85.4.
`O=C(O)CCCNC(=O)C(c1ccccc1)c1ccccc1` gave Apaf1 activ -4.7.
For Cc1cc2nc3ccc(N(C)C)cc3nc2cc1N the results were Apaf1 activ 89.5.
For N/C(=N\OC(=O)c1ccc(Cl)c([N+](=O)[O-])c1)c1ccccc1 the results were Apaf1 activ -57.3*, Rh110 act interf 7.3 and Apaf-1 act conf2 13.9.
`Cc1[nH]c2ccccc2c1C(C#N)(C#N)C1C(=O)c2ccccc2C1=O` gave Apaf1 activ 72.5.
`CC(C)(O)C#Cc1ccc(CN2CCC(n3nccc3NC(=O)C3CC3)CC2)cc1` gave Apaf1 activ -78.6*, Rh110 act interf 2.1 and Apaf-1 act conf2 8.0.
`COCc1cc(=O)oc2cc(NC(=O)c3ccc(C(C)(C)C)cc3)ccc12` gave Apaf1 activ -63.7*, Rh110 act interf 0.1 and Apaf-1 act conf2 7.1.
For CCC(CO)Oc1cc(NCc2cccc(Cl)c2)c2ncn(C(C)C)c2c1 (stereo not given) the results were Apaf1 activ 72.6.
CCOc1cccc2sc(N(CCCN(C)C)C(=O)c3ccc(S(=O)(=O)N(C)Cc4ccccc4)cc3)nc12 was read as Apaf1 activ 61.9.
Screening Nc1c(O)cccc1C(=O)O returned Apaf1 activ 53.4.
O=C1/C(=C/Nc2ccc3c(c2)OCO3)CCc2ccccc21 was read as Apaf1 activ 45.0.
N#Cc1c(N2CCCCC2)nc(N)c2c(N)nc3c(c12)CC(c1ccccc1)O3 (stereo not given) was read as Apaf1 activ 42.2.
CC(C)(C)CC(C)(C)c1ccc(OCCOCC[N+](C)(C)Cc2ccccc2)cc1 was read as Apaf1 activ 81.7.
For COc1cccc2sc(N(CCN(C)C)C(=O)c3ccc4c(c3)CCCC4)nc12 the results were Apaf1 activ 50.0.
Screening COc1ccc(OC)c(C2CC(=O)N3CN(c4cccc(Cl)c4)CSC3=C2C#N)c1 (stereo not given) returned Apaf1 activ 80.5.
`Cc1ccccc1OCc1n(CC(=O)OC2CC(C)CCC2C(C)C)c2ccccc2[n+]1C` (stereo not given) gave Apaf1 activ 47.3.
COc1ccc(-c2[nH]nc3oc(=O)cc(C)c23)cc1 was read as Apaf1 activ -135.4*, Rh110 act interf 6.7 and Apaf-1 act conf2 16.3.
`COc1ccccc1C1Nc2cccc3cccc(c23)N1` gave Apaf1 activ 51.3.
For COc1cc2c(C#N)c(N3CCCCC3)nc(N)c2c(N)n1 the results were Apaf1 activ 97.3.
N#Cc1cccc(S(=O)(=O)N2CCN(c3ccnc4cc(Cl)ccc34)CC2)c1 was read as Apaf1 activ -134.8*, Rh110 act interf 2.5 and Apaf-1 act conf2 9.0.
Screening COc1ccc(Oc2nnc(-c3ccc(C)cc3)c3ccccc23)cc1 returned Apaf1 activ -172.1*, Rh110 act interf 9.8 and Apaf-1 act conf2 14.0.
`CCOC(=O)Nc1sc2c(c1C#N)CCCC2` gave Apaf1 activ -61.6*, Rh110 act interf -4.4 and Apaf-1 act conf2 10.2.
